PfHsp90 yeast 2 = growth inhibition of yeast expressing Plasmodium Hsp90 | S. cerevisiae expressing PfHsp90, BacTiter-Glo ATP, 48 h; yeast lacking PDR1 and PDR3 efflux regulators | inhibition, % at 9.4 µM | hit rate 0.32% among 310,000 | AID 504621;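 active = every replicate shows inhibition above about 80%, whatever the replicate mean, limit read from the data; inconclusive = mean inhibition reaches the set limit but some replicate falls short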;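 also: 0% = DMSO neutral controls and 100% = 20 µM radicicol positive controls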
HIV Env fusion = blocks HIV Env-driven cell-cell fusion; HeLa-JRFL Env/CEM21 cell fusion, luciferase; hit rate 1.1% among 360,000; inhibition, % at 12.3 µM; AID 651610;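 active = mean replicate inhibition score of at least 50 and every replicate individually at or above 50; inconclusive = only one of the two criteria met; inactive = mean below 50 and not all replicates reaching 50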;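 also: 0% = plate neutral controls and 100% = maraviroc near 300 nM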
Rtt109 HAT inh = blocks Candida albicans Rtt109/Vps75 acetyltransferase activity | purified Rtt109/Vps75, ThioGlo CoA-SH fluorescence, 4 h | inhibition, % at 34.9 µM | Q5AAJ8 | hit rate 0.16% among 330,000 | AID 540336;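 active = inhibition of at least 50% in every replicate; inconclusive = best replicate reaches 50% inhibition but some replicates fall short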
Target sequence (Q5AAJ8 whole entry, looked up): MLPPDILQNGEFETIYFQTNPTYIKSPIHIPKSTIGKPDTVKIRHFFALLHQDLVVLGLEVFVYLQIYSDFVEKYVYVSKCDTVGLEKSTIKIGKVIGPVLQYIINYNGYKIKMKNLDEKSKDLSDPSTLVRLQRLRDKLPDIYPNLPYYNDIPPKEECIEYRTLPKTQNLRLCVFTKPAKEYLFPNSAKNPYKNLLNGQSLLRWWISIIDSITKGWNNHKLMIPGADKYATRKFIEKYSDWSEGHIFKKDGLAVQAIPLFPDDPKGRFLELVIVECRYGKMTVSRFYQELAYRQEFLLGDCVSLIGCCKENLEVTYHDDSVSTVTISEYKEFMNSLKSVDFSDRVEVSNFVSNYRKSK
PAX8 reporter = inhibitors of PAX8 transcriptional activity in RMG-I cells | RMG-I TPO-luciferase reporter, SteadyGlo, 24 h | hit rate 1.2% among 360,000 | inhibition, % at 12.6 µM | AID 652154;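 active = mean replicate inhibition at least 60% with every replicate also reaching 60%; inconclusive = only one of the two criteria is met; inactive = mean below 60% and not all replicates reaching 60%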;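 also: luciferase light reporting Pax8 driven TPO promoter activity; plate controls were median of neutral control wells for no effect and mitoxantrone controls for full effect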
N-glyco inh = blocks N-linked glycosylation in D54 reporter cells. D54 ERlucT glycosylation luciferase reporter, 24 h; percent of 100 nM tunicamycin response. reporter increase, % at 12.5 µM. hit rate 0.23% among 360,000. AID 588692;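 active = mean luciferase reporter signal, scaled so untreated is 0 and the glycosylation-blocking control 100, at or above a set limit in every replicate; inconclusive = mean reaches the limit but not every replicate does; inactive = mean below the limit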;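 also: luciferase carries N-glycosylation sites so blocking glycosylation raises the light; 0% = median of neutral control wells and 100% = median of 100 nM tunicamycin wells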
Arr AP2 block = human beta-arrestin and AP2 interaction inhibition | FITC-arrestin peptide / GST-AP2 beads, flow cytometry; AP2 beta2 appendage carries R879A mutation | inhibition, % at 10 µM | hit rate 0.31% among 340,000;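 active = inhibition above a set limit, near 3 SD of compounds lacking own fluorescence, cut at about 54% in these data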;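 also: plate controls were DMSO wells for no effect and 5 µM unlabelled arrestin peptide for full effect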
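system = GST-tagged AP2 beta2-adaptin appendage (R879A) on 4 µm glutathione beads | reagent = FITC-labelled arrestin peptide probe, 50 nM final | schedule = compound with beads 12 min RT, then probe 1 h RT | signal = HyperCyt-sampled flow cytometry, FL1 channel, ex 488/em 535 nm | read-out = percent response from loss of bead-bound FITC fluorescence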
* marks the source's active call; other numbers are inactive results; ? = inconclusive; · = no result given; [ ] = dose if it differs, or a comment. In the library only some 2.3% were active in any assay of this set; here they are far more common.

SMILES	PfHsp90 yeast 2	HIV Env fusion	Rtt109 HAT inh	PAX8 reporter	N-glyco inh	Arr AP2 block
CCC(C)NC(=O)C1CCCN(S(=O)(=O)c2ccc3c(c2)CC(C)N3C(C)=O)C1 (stereo not drawn)	-25	59*	3	-2	1	2
COc1ccc(C(=O)N2C[C@H]3[C@@H](c4ccccc42)[C@H](CO)N3Cc2ccc(Cl)cc2)cc1	·	·	·	33	·	·
CCOC(=O)c1cnc2c(C)c(Cl)ccc2c1NCCCN1CCOCC1	-13	-5	6	-22	2	34
O=C(N/N=C(\c1ccccc1)c1ccccn1)c1ccccc1Cl	·	35	0	72*	-8	11
COc1ccccc1N1CCN(CCOc2c(OC)cccc2OC)CC1	·	63*	0	·	0	22
C[C@@H]1CN([C@H](C)CO)C(=O)c2cc(NC(=O)Nc3ccc4c(c3)OCO4)ccc2O[C@H]1CN(C)C(=O)Nc1ccc(C(F)(F)F)cc1	·	6[16.7 µM]	·	65*	·	·
CO[C@@H]1CN(C)C(=O)c2cc(NC(=O)C3CCC3)ccc2OC[C@H](C)N(Cc2ccc(F)cc2)C[C@@H]1C	·	·	·	12	·	·
CCS(=O)(=O)NCC[C@H]1CC[C@@H](NC(=O)C2CCCC2)[C@H](CO)O1	·	-5[16.7 µM]	·	4	·	·
Cc1ccsc1/C=N/NC(=O)c1cc(-c2ccncc2)nc2ccccc12	-5	-261	-1	69*	3	-1
COc1cc(C2NC(=O)C(C#N)=C(S)N2c2ccc(C)cc2)ccc1OC(C)C (stereo not drawn)	-24	·	?	·	1	5
Cc1noc(C)c1NC(=O)N(C)C[C@@H]1Oc2c(NC(=O)C3CCCCC3)cccc2C(=O)N([C@@H](C)CO)C[C@@H]1C	·	·	·	-2	·	·
NCC[C@@H]1CC[C@@H](NC(=O)C2CCCCC2)[C@@H](CO)O1	·	1[16.7 µM]	·	5	·	·
COc1cc(C2C3=C(COC3=O)OC(C)(C)Oc3cc4c(cc32)OCO4)cc(OC)c1OC (stereo not drawn)	-9	30	-2	93*	14	7
Cc1ccc(NC2=C/C(=N/S(=O)(=O)c3cccs3)c3ccccc3C2=O)cc1C	-10	7	6	10	1	45
O=c1cc(C(Cl)(Cl)Cl)oc2c1ccc1ccccc12	58	35	8	98*	5	-4
C[C@H]1CN([C@@H](C)CO)C(=O)Cc2cc(NC(=O)Cc3ccccc3)ccc2O[C@@H]1CN(C)Cc1ccc2c(c1)OCO2	·	-2[16.7 µM]	·	18	·	·
Cn1nnnc1Sc1ncnc2scc(-c3ccc(Cl)cc3)c12	-4	-33	7	57	-13	3
Cc1ccc2c(c1)c1c3n2CCN(CCC#N)C3CCC1 (stereo not drawn)	·	72*	·	14	1	·
CCC(=NOCc1ccccc1)C(=O)NNS(=O)(=O)c1ccc(C)cc1	·	57*	4	6	-1	-10
COc1ccc(NC(=O)Nc2ccc3c(c2)CC(=O)N([C@H](C)CO)C[C@H](C)[C@@H](CN(C)Cc2ccc(-c4ccccc4)cc2)O3)cc1	·	20[16.7 µM]	·	68*	·	·
C[C@]12CC[C@@H]3c4cc(O)c(O)cc4CC[C@H]3[C@@H]1CC[C@@H]2O	-2	-1	123*	4	3	33
Cc1noc(C)c1S(=O)(=O)Nc1ccc2c(c1)C(=O)N([C@@H](C)CO)C[C@H](C)[C@H](CN(C)C(=O)Nc1ccc(C(F)(F)F)cc1)OCCCC[C@H](C)O2	·	22[16.7 µM]	·	89*	·	·
O=c1c2sccc2nc(SCc2cc(=O)n3cc(Cl)ccc3n2)n1Cc1ccccn1	-27	-17	2	-21	2	-1
COc1ccc(S(=O)(=O)Nc2ccc3c(c2)CC(=O)N([C@H](C)CO)C[C@@H](C)[C@H](CN(C)C(=O)Nc2ccc(F)cc2)O3)cc1	·	-12[16.7 µM]	·	-11	·	·
O=C(NCc1ccco1)c1ccc(Cn2c(=O)c3ccccc3n(Cc3ccc(Cl)cc3)c2=O)cc1	·	119*	-1	·	-5	24
SMILES	PfHsp90 yeast 2	HIV Env fusion	Rtt109 HAT inh	PAX8 reporter	N-glyco inh	Arr AP2 block
O=C(CCN1CCCCC1)NCC[C@@H]1CC[C@@H](NS(=O)(=O)c2cccc(F)c2)[C@H](CO)O1	·	-18[16.7 µM]	·	-15	·	·
COc1ccc(C(=O)NCc2ccccc2CN2CCCC2)cc1S(=O)(=O)N1CCOCC1	·	62*	0	-20	-2	-16
Fc1cccc(Cc2c(-c3ccco3)nc3c4ccccc4ccn23)c1	·	69*	·	-105	-8	·
COc1ccc(CN(C)C[C@H]2Oc3ccc(NC(=O)Cn4cnnn4)cc3C(=O)N([C@@H](C)CO)C[C@H]2C)cc1	·	11[16.7 µM]	·	-22	·	·
CCc1ccc(N(C(=O)Cn2nnc(-c3ccccc3)n2)C(C(=O)NC2CCCCC2)c2ccccn2)cc1 (stereo not drawn)	18	80*	0	12	-3	9
CN1CCc2cc3c(c4c2[C@H]1[C@H](O)c1ccccc1-4)OCO3	-14	-170	-27	-4	33*	-3
C[C@@H]1CN([C@H](C)CO)C(=O)c2cc(NC(=O)NC3CCCCC3)ccc2O[C@@H](C)CCCCO[C@@H]1CN(C)Cc1ccccc1	·	-8[16.7 µM]	·	21	·	·
COc1ccc2c3c(n(C)c2c1)[C@@H](CO)N(S(C)(=O)=O)CC31CCN(Cc2cccnc2)CC1	·	·	·	-9	·	·
O=S1(=O)C=C(Sc2nnc(-c3ccccc3)o2)c2ccccc21	111*	·	0	·	-20	18
Cc1cc(C)cc(OCC(O)CN2CCC(CN3C(=O)c4cccc5cccc(c45)C3=O)CC2)c1 (stereo not drawn)	-4	3	3	67*	0	-6
COCCNc1nc(NCc2ccc(NC(C)=O)cc2)c2sc(-c3ccccc3)cc2n1	·	5	·	86*	-4	·
C=C1C(=O)C23CCC4C(C)(C(=O)OC)CCCC4(C)C2CCC1(O)C3 (stereo not drawn)	104*	-27	11	134*	-21	36
C[C@H](CO)N1C[C@H](C)[C@H](CN(C)C(=O)c2ccccc2)OCc2ccccc2-c2c(n(C)c3ccccc23)C1=O	·	58*	·	0	2	·
C[C@@H]1CCCCO[C@H](CN(C)Cc2ccccc2)[C@H](C)CN([C@H](C)CO)C(=O)c2cc(NC(=O)Cc3ccccc3)ccc2O1	·	-4[16.7 µM]	·	39	·	·
CC(CCc1ccco1)NC(=O)CCc1nnc2ccc(NCc3ccc(Cl)cc3)nn12 (stereo not drawn)	-12	-4	17	8	17	-4
C[C@@H]1CN([C@H](C)CO)C(=O)c2cc(NS(=O)(=O)c3ccc(Cl)cc3)ccc2O[C@@H](C)CCCCO[C@H]1CN(C)C(=O)Nc1ccc(C(F)(F)F)cc1	·	55*[16.7 µM]	·	102*	·	·
Cc1cccc(NC(=O)c2ccc([N+](=O)[O-])o2)c1C	-16	15	-2	?	11	12
CCCNC(=O)N(C)C[C@@H]1Oc2cc(C3=CCCC3)ccc2S(=O)(=O)N([C@H](C)CO)C[C@@H]1C	·	-13[16.7 µM]	·	-7	·	·
